Assay outcomes deposited in PubChem by Johns Hopkins Ion Channel Center.
This is a sample that favours compounds with a hit; in the whole collection about 3.5% have one here.
MrgX1 antagonist: human MrgX1 receptor antagonism, primary screen | Q96LB2 | MRGX1-HEK293 calcium flux, Fluo-4, BAM8-22 antagonism; active compounds read low | B-score at 10 µM | hit rate 1.3% among 310,000 | AID 588676;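 active means calcium-response B-score plate-corrected more than 3 library SD below zero, starting fluorescence within 5 deviations, no agonist response on first addition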;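 further: peak minus trough fluorescence over baseline after final BAM8-22 challenge near maximal dose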
Target sequence (Q96LB2 whole entry, looked up): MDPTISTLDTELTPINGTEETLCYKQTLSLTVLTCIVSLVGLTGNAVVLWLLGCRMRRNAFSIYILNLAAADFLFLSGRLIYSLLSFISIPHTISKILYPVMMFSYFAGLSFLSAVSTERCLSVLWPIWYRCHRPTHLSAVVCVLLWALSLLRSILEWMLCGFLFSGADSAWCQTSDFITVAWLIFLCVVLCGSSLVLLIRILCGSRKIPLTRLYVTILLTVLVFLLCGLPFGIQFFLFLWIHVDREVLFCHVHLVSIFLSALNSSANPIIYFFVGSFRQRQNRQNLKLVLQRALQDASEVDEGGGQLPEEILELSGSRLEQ
MrgX1 ag: human MrgX1 receptor agonism, primary screen; MrgX1-HEK293 cells, Fluo-4 calcium fluorescence, agonist mode; active compounds read high; Q96LB2; hit rate 0.44% among 310,000; B-score at 10 µM;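 active means calcium response B-score plate-corrected fluorescence ratio at least 3 library SD, with starting fluorescence B-score inside 5 SD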
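Material: MrgX1-expressing HEK293 cells / Dosing: compound as first of three additions / Incubation: overnight seeding, then 1 h dark dye loading / Signal: Fluo-4 NW calcium fluorescence / Evaluation: B-scored fluorescence response ratio / Benchmarks: positive and negative control wells on each plate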
MrgX1 PAM: allosterically activates human MrgX1 receptor signaling; Q96LB2; MrgX1-HEK293, Fluo-4 calcium flux, FDSS; active compounds read high; B-score at 10 µM; hit rate 0.63% among 310,000; AID 588675;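 active means plate-corrected calcium response at least 3 library SD above typical, normal starting fluorescence, not activating the receptor alone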;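 further: compound read alongside a low EC10 to EC30 dose of BAM8-22 agonist; peak minus trough fluorescence over baseline measured at the second addition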
RGS4 pot: RGS4 potentiation or activation. HEK293 M3R/inducible RGS4, carbachol calcium flux Fluo4; active compounds read low. B-score at 10 µM. hit rate 0.92% among 310,000;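 active means B-score of the integrated calcium signal more than 4 SD below the library mean, with starting fluorescence not abnormally high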;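 further: negative B-score means reduced calcium response which marks RGS4 activation or potentiation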
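Detection: kinetic calcium fluorescence imaging with Fluo4-AM dye, 2 µM / Material: HEK293 cells with stable M3R and inducible RGS4 / Schedule: recording 10 s baseline at 1 Hz, 100 s post-agonist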
RGS4 inh: human RGS4 inhibition. P49798. HEK293 M3R/RGS4 inducible, Fluo-4 calcium flux; active compounds read high; triggered by carbachol at its EC20. hit rate 0.45% among 310,000. B-score at 10 µM;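 active means B-score, a plate-corrected calcium signal, over three deviations above library mean, with baseline fluorescence within five deviations of library mean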;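 further: RGS4 expression induced by doxycycline in cells with stable M3 receptor; B-score is computed from the integrated fluorescence ratio over baseline after carbachol; higher B-score means a larger calcium signal and so more RGS4 inhibition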
Target sequence (P49798 whole entry, looked up): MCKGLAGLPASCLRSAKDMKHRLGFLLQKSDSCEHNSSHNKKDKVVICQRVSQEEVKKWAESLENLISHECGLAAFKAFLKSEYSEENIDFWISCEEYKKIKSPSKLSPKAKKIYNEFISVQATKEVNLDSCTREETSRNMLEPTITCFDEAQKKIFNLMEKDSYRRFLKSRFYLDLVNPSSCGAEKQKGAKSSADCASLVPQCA
Active calls of the source: *; i = inactive; / = not tested or not shown.

SMILES | MrgX1 antagonist | MrgX1 ag | MrgX1 PAM | RGS4 pot | RGS4 inh
O=C1Nc2cc(C(=O)N3CCC4(CC3)OCCO4)ccc2NC1CSCc1cccc(F)c1 (stereo unspecified) | i | 42* | i | i | i
OC(c1ccccc1)(c1ccccc1)C1CN2CCC1CC2 (stereo unspecified) | i | i | i | -7.5* | i
CCN1CCN(CC(c2ccccc2)c2ccccc2)CC1 | i | i | i | -7* | i
Cc1ccc(C(=O)NC(O)C(Cl)(Cl)Cl)cc1 (stereo unspecified) | i | i | i | i | i
CCCCC/C(=N\O)c1c[nH]c2ccccc12 | -6.6* | i | i | i | i
CC[C@H]1CN2CC[C@@]3(C(=O)Nc4ccccc43)[C@@H]2C[C@@H]1/C(=C\OC)C(=O)OC | i | i | i | i | i
NC(=O)c1ccc(N=Nc2c(O)[nH]c(=O)[nH]c2=O)cc1 | i | i | i | i | i
COc1ccc(CC(C)NCCC(c2ccccc2)c2ccccc2)cc1 (stereo unspecified) | i | i | i | -7.4* | i
C=C1C2[C@H](OC(C)=O)[C@@H]3CC(=O)[C@]4(C)OC[C@@]3(C)[C@@]4(O)[C@@H](OC(C)=O)[C@H](OC(C)=O)[C@@]2(COC(=O)c2ccccc2)[C@@H](OC(C)=O)C[C@@H]1O (stereo partly specified) | -5.4* | i | i | i | i
O=[N+]([O-])c1ccc(NC2CCCC2)c2ccncc12 | i | i | i | i | i
COc1ccc(-[n+]2c(-c3ccccc3)cc(-c3ccc(C)cc3)cc2-c2ccccc2)cc1 | -6.7* | i | 14* | -7.5* | i
O=c1[nH]c(=S)n(C2CC2)c(O)c1C=Nc1cccc(C(F)(F)F)c1 | i | i | i | i | i
NC(N)=N/N=C/c1ccc(N(c2ccccc2)c2ccccc2)cc1 | i | i | i | -8.3* | i
N#CC(C#N)=Cc1ccc(N2CCOCC2)cc1 | i | i | i | i | i
Clc1ccccc1CN1CCN(c2ccccc2)CC1 | i | i | i | i | i
CC[n+]1c(/C=C/N(C)c2ccccc2)sc2ccc(Cl)cc21 | i | i | i | -9.5* | i
COc1ccc(-n2c(-c3ccc(C)cc3)nc3ccccc3c2=O)cc1 | i | i | i | i | i
CN1CCN(c2ccc([N+](=O)[O-])c(SCCO)c2)CC1 | i | i | i | i | i
Clc1cnc(Oc2ccc(Oc3ncc(Cl)cc3Cl)cc2)c(Cl)c1 | i | i | 13* | i | i
C=CCC1C(=O)NC(=S)NC1=O | i | i | i | i | i
CCCOC(=O)c1ccc(-[n+]2c(-c3ccccc3)cc(-c3ccccc3)cc2-c2ccccc2)cc1 | i | 34* | i | -7.2* | i
O=C1NC(=O)N(c2ccccc2)C(=O)/C1=C/c1coc2ccc(O)cc2c1=O | i | 27* | i | i | i
COc1cc(/C=C/c2nc3ccccc3c(=O)n2-c2ccc(O)cc2)ccc1O | i | i | i | -8.2* | i
Oc1cc(Cl)ccc1Oc1ccc(Cl)cc1Cl | i | i | i | -7.1* | i
CCOC(=O)c1c(C)n(Cc2ccccc2)c2ccc(OCC(O)CNC(C)(C)C)cc12 (stereo unspecified) | -4.7* | i | i | i | i
SMILES | MrgX1 antagonist | MrgX1 ag | MrgX1 PAM | RGS4 pot | RGS4 inh
O=[N+]([O-])c1ccccc1-c1cc(-c2ccccc2)cc(-c2ccccc2)[n+]1Cc1ccccc1Cl | -7* | i | i | -10* | i
CC(=O)O[C@H]1CC[C@@]2(C)[C@H](C1)C(=O)C[C@H]1[C@@H]3CC[C@@H]4[C@@H](CN5C[C@@H](C)CC[C@H]5[C@@]4(C)O)[C@@H]3C[C@@H]12 | i | i | i | -7* | i
CC1(C)C[C@H]2C=C(C=O)[C@]3(C=O)C[C@]3(C)[C@H]2C1 | i | 32* | i | i | i
Cn1cccc1/C=C1\C(=O)NC(=O)N(Cc2ccco2)C1=O | / | / | / | i | i
COc1ccc(-n2c(/C=C/c3ccc(O)c(O)c3)nc3ccccc3c2=O)cc1 | i | i | i | i | i
C=C(C)[C@@H]1C2C(=O)O[C@H]1[C@H]1OC(=O)[C@@]34OC3C[C@]2(O)[C@@]14C (stereo partly specified) | -6.4* | i | i | / | /
Cc1ccnc(NS(=O)(=O)c2ccc(N=Cc3c(O)n(C)c(=O)n(C)c3=O)cc2)n1 | i | i | 6.6* | i | i
CN1C(=O)/C(=C\c2ccc(N3CCCCC3)o2)C(=O)NC1=S | i | 29* | i | i | i
C[N+]1=C(/C=C/Nc2ccccc2)C(C)(C)c2ccccc21 | -4.9* | i | i | i | i
C=CCN1C(=O)/C(=C\c2ccc(N3CCOCC3)o2)C(=O)NC1=S | i | i | i | i | i
CC(=Nc1ccc(F)cc1)c1c(O)n(C)c(=O)[nH]c1=O | i | i | i | i | i
CC(Cc1cccs1)NCc1ccccc1 (stereo unspecified) | i | i | i | i | i
COc1cc2[nH]c(C(=O)N3CCC4(CC3)OCCO4)cc2c(OC)c1OC | i | i | i | i | i
CC[C@@H]1C(=O)OC[C@@H]1Cc1cncn1C | i | i | 8.7* | / | /
O=C(Cn1cc(C=C2C(=O)NC(=O)NC2=O)c2ccccc21)NCC1CCCO1 (stereo unspecified) | i | i | i | i | i
COc1ccc2ccccc2c1CNCCc1ccccc1 | i | i | i | i | i
O=c1[nH]c(O)c(N=Nc2ccc(SC(F)F)cc2)c(=O)[nH]1 | i | i | 13* | i | i
CC1Oc2cc3c(-c4c(O)cc(O)c5c(O)c6c(cc45)OC(C)C(C)C6=O)c(O)cc(O)c3c(O)c2C(=O)C1C (stereo unspecified) | -5.9* | i | i | i | i
